Reference: ChEMBL document CHEMBL1136005 (J Med Chem, 2002)
pIC50: −log10 of the molar value. In brackets after ≈: the same amount, converted by molar mass. Blank lines part the entries; values can stand above or below the molecule they belong to.

Assays:
[1] = Plasma concentration was determined after 1 hr at a dose 30 mg/kg administered orally to rat-2; type: ADME, organism-based; parameters: dose 30 mg/kg, route oral; settings: po
Procedure, shortened: (§1)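 Sprague-Dawley rats, n=2 per compound, dosed orally at 30 mg/kg. Plasma drug concentration measured 1 and 8 h after dosing.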

[2] = Plasma concentration was determined after 8 hr at a dose 30 mg/kg administered orally to rat-1; type: ADME, organism-based; parameters: dose 30 mg/kg, route oral; settings: po; procedure, shortened: as §1
[3] = Plasma concentration was determined after 8 hr at a dose 30 mg/kg administered orally to rat-2; type: ADME, organism-based; parameters: dose 30 mg/kg, route oral; settings: po; procedure, shortened: as §1
[4] = Plasma concentration was determined after 1 hr at a dose 30 mg/kg administered orally to rat-1; type: ADME, organism-based; parameters: dose 30 mg/kg, route oral; settings: po; procedure, shortened: as §1
[5] = biological target: Platelet-derived growth factor receptor (Homo sapiens, UniProt P09619+P16234); assay: Concentration required for 50% inhibition against autophosphorylation of Platelet-derived growth factor receptor beta in intact cells using a two site ELISA; type: cell-based
[6] = Plasma concentration was determined after 1 hr at a dose 30 mg/kg administered orally to rat-3; type: ADME, organism-based; parameters: dose 30 mg/kg, route oral; settings: po; procedure, shortened: as §1
[7] = Plasma concentration was determined after 1 hr at a dose 30 mg/kg administered orally to rat-4; type: ADME, organism-based; parameters: dose 30 mg/kg, route oral; settings: po; procedure, shortened: as §1
[8] = Plasma concentration was determined after 8 hr at a dose 30 mg/kg administered orally to rat-3; type: ADME, organism-based; parameters: dose 30 mg/kg, route oral; settings: po; procedure, shortened: as §1
[9] = Plasma concentration was determined after 8 hr at a dose 30 mg/kg administered orally to rat-4; type: ADME, organism-based; parameters: dose 30 mg/kg, route oral; settings: po; procedure, shortened: as §1
[10] = biological target: Platelet-derived growth factor receptor alpha (Homo sapiens, UniProt P16234); assay: Inhibition of PDGF receptor alpha autophosphorylation
Chain of Platelet-derived growth factor receptor alpha (P16234 whole entry): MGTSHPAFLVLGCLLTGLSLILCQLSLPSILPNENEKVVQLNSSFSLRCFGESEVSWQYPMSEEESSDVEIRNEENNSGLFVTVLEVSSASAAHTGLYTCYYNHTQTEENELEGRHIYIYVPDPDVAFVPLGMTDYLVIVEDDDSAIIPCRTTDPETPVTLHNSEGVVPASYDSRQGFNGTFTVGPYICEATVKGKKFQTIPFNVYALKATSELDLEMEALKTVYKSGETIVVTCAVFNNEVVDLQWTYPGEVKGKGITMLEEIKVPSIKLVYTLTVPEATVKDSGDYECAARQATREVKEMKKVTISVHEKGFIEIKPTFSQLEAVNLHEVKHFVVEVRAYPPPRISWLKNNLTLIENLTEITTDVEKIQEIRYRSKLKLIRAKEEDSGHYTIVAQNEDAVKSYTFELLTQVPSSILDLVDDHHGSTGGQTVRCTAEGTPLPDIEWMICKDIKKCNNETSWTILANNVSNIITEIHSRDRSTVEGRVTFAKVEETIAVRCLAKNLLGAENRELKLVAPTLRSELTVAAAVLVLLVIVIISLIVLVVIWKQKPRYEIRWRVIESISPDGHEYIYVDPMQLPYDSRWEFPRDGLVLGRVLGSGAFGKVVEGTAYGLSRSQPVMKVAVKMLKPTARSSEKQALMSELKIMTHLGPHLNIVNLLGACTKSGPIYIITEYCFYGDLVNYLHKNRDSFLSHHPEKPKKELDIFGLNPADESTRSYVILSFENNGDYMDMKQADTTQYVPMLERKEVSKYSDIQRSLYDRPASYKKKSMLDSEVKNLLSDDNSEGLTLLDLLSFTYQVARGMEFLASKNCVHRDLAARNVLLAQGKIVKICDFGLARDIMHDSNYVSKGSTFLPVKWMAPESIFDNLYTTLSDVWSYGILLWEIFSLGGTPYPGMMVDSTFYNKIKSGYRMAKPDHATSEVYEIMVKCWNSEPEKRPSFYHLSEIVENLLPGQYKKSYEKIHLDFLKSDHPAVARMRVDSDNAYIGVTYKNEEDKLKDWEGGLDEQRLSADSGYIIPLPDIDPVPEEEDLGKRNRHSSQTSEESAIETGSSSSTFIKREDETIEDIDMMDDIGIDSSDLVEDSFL

[11] = biological target: Fibroblast growth factor receptor (Homo sapiens, UniProt P22607+P11362+P22455+P21802); assay: Inhibition of Fibroblast growth factor receptor autophosphorylation; type: protein assay
[12] = biological target: T1, Receptor-type tyrosine-protein kinase FLT3 (Homo sapiens, UniProt P36888); assay: Inhibition of Flt3 autophosphorylation
T1 sequence (P36888 whole entry): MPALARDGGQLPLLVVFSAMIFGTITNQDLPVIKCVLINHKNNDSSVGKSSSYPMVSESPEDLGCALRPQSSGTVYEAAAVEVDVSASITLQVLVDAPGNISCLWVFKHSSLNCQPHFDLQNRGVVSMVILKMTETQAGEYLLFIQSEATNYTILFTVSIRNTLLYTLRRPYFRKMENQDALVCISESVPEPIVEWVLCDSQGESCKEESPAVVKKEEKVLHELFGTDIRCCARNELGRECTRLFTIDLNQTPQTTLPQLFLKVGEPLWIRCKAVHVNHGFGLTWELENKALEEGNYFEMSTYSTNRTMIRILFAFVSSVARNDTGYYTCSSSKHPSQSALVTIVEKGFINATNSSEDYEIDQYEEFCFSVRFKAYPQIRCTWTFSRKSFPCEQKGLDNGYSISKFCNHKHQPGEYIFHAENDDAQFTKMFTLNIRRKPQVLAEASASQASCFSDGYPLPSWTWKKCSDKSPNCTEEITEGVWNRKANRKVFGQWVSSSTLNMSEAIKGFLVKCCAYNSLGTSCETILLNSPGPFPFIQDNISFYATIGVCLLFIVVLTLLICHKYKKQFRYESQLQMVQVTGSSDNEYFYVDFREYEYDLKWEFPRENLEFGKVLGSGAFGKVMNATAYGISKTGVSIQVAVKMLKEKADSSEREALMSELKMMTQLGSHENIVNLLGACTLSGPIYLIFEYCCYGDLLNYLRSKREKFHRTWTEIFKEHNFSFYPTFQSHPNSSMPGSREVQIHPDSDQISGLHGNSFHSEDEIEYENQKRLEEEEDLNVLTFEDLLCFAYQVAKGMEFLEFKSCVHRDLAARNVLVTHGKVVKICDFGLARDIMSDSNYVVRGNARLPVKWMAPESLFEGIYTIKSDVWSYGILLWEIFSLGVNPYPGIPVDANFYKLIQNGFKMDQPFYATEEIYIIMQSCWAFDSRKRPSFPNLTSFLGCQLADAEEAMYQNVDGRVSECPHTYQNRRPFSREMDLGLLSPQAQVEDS

[13] = biological target: Mitogen-activated protein kinase; ERK1/ERK2 (Homo sapiens, UniProt P27361+P28482); assay: Inhibition of Extracellular signal-regulated kinase (Erk); type: protein assay
Procedure, shortened: (§2)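 Substrate phosphorylation measured in an in vitro assay with purified enzyme; IC50 values in µmol/L.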

[14] = biological target: Mast/stem cell growth factor receptor Kit (Homo sapiens, UniProt P10721); assay: Inhibition of Mast/stem cell growth factor receptor (c-kit) autophosphorylation
Chain of Mast/stem cell growth factor receptor Kit (P10721 whole entry): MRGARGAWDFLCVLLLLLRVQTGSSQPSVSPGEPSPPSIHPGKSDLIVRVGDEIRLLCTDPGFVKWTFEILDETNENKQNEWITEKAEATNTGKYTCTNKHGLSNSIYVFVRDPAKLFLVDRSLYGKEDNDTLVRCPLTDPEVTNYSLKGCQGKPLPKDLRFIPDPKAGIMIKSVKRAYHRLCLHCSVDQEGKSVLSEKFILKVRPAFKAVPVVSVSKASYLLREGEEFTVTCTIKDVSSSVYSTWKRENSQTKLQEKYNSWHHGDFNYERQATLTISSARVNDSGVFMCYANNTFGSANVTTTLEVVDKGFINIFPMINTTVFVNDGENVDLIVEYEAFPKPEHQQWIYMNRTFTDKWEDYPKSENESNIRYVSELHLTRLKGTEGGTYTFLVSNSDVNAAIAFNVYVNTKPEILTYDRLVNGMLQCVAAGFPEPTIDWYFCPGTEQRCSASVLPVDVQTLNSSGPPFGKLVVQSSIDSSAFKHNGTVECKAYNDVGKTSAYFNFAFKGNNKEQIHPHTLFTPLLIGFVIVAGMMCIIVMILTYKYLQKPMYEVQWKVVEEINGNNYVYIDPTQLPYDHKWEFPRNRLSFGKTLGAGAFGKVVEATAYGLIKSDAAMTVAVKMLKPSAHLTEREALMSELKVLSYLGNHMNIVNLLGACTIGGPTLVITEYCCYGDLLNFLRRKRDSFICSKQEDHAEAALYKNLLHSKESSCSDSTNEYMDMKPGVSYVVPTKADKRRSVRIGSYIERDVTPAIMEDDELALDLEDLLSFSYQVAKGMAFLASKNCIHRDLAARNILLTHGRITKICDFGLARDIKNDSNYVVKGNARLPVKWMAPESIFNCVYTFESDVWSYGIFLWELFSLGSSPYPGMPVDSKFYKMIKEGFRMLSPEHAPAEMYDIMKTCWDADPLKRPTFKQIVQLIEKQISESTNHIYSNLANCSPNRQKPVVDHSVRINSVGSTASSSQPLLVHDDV

[15] = biological target: T2, Dual specificity mitogen-activated protein kinase kinase 3 (Homo sapiens, UniProt P46734); assay: Inhibition of Mitogen activated protein kinase kinase 3; procedure, shortened: as §2
T2 sequence (P46734 whole entry): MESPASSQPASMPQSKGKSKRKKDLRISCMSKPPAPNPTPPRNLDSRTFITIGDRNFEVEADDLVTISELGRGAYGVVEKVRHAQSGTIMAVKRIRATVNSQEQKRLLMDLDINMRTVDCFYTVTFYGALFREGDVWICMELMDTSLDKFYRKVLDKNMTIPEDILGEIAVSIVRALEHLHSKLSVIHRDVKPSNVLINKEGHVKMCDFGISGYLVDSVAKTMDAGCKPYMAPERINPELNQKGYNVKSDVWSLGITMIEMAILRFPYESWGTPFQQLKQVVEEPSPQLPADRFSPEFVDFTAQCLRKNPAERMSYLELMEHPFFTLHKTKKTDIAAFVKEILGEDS

[16] = biological target: Dual specificity mitogen-activated protein kinase kinase 1 (Homo sapiens, UniProt Q02750); assay: Inhibition of Mitogen activated protein kinase kinase 1; procedure, shortened: as §2
Chain of Dual specificity mitogen-activated protein kinase kinase 1 (Q02750 whole entry): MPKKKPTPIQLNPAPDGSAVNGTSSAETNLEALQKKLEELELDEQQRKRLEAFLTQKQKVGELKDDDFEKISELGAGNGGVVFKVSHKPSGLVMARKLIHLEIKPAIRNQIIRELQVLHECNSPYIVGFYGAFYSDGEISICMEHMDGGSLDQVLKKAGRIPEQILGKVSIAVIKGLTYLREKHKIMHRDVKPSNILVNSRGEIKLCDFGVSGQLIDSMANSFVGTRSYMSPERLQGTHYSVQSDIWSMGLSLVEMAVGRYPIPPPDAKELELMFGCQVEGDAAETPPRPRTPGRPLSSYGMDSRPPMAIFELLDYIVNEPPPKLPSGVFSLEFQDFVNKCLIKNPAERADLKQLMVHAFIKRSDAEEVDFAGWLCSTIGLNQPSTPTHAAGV

MAP kinase p38 = MAP kinase p38 (Homo sapiens, UniProt O15264+Q15759+Q16539+P53778); assay: Inhibition of Mitogen-activated protein kinase p38; type: protein assay; procedure, shortened: as §2
[17] = biological target: T3, Dual specificity mitogen-activated protein kinase kinase 6 (Homo sapiens, UniProt P52564); assay: Inhibition of Mitogen activated protein kinase kinase 6; procedure, shortened: as §2
T3 sequence (P52564 whole entry): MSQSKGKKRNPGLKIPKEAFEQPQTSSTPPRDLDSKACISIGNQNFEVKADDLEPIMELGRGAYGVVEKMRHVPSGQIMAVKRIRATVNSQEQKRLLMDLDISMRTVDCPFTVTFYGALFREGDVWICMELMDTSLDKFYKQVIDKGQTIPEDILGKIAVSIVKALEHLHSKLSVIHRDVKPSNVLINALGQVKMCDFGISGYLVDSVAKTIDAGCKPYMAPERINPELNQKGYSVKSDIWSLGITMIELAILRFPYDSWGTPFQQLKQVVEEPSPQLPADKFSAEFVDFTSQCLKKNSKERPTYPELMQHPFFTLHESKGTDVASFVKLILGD

Protein kinase C (PKC) = assay: Inhibition of Protein kinase C; type: protein assay; procedure, shortened: as §2
[18] = biological target: cAMP-dependent protein kinase (PKA) (Homo sapiens, UniProt P22694+P17612+P22612); assay: Inhibition of Protein kinase A (PKA); type: protein assay; procedure, shortened: as §2
[19] = biological target: Proto-oncogene tyrosine-protein kinase Src (Homo sapiens, UniProt P12931); assay: Inhibition of Src protein tyrosine kinase; procedure, shortened: as §2
Chain of Proto-oncogene tyrosine-protein kinase Src (P12931 2-536 limits assumed): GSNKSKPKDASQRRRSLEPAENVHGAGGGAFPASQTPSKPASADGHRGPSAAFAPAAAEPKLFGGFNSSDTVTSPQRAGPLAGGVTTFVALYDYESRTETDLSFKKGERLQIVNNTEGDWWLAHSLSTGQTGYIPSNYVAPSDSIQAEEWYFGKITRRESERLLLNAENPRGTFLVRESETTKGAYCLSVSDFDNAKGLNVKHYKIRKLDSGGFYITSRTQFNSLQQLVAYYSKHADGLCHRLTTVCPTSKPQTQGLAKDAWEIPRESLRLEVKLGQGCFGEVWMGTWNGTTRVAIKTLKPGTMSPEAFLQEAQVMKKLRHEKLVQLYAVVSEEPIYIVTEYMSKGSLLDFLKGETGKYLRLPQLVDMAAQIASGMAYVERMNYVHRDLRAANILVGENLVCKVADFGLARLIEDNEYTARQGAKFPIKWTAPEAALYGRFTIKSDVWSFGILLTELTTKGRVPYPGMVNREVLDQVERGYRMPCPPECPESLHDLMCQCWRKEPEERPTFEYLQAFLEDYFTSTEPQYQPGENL

[20] = biological target: Mitogen-activated protein kinase 8 (Homo sapiens, UniProt P45983); assay: Inhibition of c-Jun N-terminal kinase (Jnk); procedure, shortened: as §2
Chain of Mitogen-activated protein kinase 8 (P45983 whole entry): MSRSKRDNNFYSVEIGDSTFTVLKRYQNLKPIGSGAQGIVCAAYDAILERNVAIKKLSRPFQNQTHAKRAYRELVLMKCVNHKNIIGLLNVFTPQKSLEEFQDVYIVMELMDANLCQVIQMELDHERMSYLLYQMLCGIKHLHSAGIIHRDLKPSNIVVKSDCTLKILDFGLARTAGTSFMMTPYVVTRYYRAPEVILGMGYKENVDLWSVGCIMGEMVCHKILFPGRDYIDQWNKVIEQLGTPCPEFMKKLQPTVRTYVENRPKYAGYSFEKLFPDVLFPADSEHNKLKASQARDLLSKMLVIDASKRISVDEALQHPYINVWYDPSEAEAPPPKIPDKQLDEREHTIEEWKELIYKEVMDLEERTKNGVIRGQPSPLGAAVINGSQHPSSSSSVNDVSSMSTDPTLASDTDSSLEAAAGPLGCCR

[21] = biological target: Macrophage colony-stimulating factor 1 receptor (Homo sapiens, UniProt P07333); assay: Inhibition of Colony stimulating factor 1 receptor (CSF-1R) autophosphorylation
Chain of Macrophage colony-stimulating factor 1 receptor (P07333 whole entry): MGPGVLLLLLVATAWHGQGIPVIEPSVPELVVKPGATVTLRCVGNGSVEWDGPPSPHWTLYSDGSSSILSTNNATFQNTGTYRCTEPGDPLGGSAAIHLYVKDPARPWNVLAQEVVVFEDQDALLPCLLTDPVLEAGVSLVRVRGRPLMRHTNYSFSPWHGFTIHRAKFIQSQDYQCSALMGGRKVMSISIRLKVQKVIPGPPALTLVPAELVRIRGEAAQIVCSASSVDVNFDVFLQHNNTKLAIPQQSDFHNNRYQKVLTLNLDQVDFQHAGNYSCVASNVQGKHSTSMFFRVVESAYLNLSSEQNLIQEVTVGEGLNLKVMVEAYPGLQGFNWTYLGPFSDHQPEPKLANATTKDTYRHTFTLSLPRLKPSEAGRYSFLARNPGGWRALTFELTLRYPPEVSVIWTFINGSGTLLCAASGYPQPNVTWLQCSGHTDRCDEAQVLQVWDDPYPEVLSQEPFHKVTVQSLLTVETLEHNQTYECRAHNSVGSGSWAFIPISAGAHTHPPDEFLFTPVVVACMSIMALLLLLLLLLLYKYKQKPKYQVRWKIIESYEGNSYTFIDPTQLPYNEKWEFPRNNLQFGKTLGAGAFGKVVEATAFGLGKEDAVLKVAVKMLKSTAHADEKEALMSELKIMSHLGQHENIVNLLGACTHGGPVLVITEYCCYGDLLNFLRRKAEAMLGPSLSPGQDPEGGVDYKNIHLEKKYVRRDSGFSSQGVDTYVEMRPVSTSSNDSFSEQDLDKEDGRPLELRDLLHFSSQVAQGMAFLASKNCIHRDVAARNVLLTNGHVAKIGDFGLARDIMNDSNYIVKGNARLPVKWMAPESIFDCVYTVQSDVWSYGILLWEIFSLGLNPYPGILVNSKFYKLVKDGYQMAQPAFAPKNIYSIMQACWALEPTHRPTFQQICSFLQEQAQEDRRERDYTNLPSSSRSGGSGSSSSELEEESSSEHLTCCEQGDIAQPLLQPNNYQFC

[22] = Plasma concentration was determined after 8 hr at a dose 30 mg/kg administered orally to rat-11; type: ADME, organism-based; parameters: dose 30 mg/kg, route oral; settings: po; procedure, shortened: as §1
[23] = Solubility in aqueous phosphate buffer (pH 7.4) at 20c was determined; type: physicochemical
[24] = Plasma concentration was determined after 1 hr at a dose 30 mg/kg administered orally to rat-12; type: ADME, organism-based; parameters: dose 30 mg/kg, route oral; settings: po; procedure, shortened: as §1
[25] = pharmacokinetic parameter was evaluated after oral administration of 30 mg/kg to rat; type: ADME, organism-based; parameters: dose 30 mg/kg, route oral; settings: in vivo
Procedure, shortened: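 Sprague-Dawley rats, n=3, dosed orally at 30 mg/kg. Plasma drug concentrations were followed to derive Tmax (h), Cmax (µg/mL), T1/2 (h) and AUC0-∞ (µg h/mL).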

[26] = Lipophilicity was reported; type: physicochemical; settings: octanol/water
[27] = Plasma concentration was determined after 8 hr at a dose 30 mg/kg administered orally to rat-12; type: ADME, organism-based; parameters: dose 30 mg/kg, route oral; settings: po; procedure, shortened: as §1
[28] = Plasma concentration was determined after 1 hr at a dose 30 mg/kg administered orally to rat-11; type: ADME, organism-based; parameters: dose 30 mg/kg, route oral; settings: po; procedure, shortened: as §1
[29] = Plasma concentration was determined after 1 hr at a dose 30 mg/kg administered orally to rat-13; type: ADME, organism-based; parameters: dose 30 mg/kg, route oral; settings: po; procedure, shortened: as §1
[30] = Plasma concentration was determined after 1 hr at a dose 30 mg/kg administered orally to rat-14; type: ADME, organism-based; parameters: dose 30 mg/kg, route oral; settings: po; procedure, shortened: as §1
[31] = Plasma concentration was determined after 8 hr at a dose 30 mg/kg administered orally to rat-13; type: ADME, organism-based; parameters: dose 30 mg/kg, route oral; settings: po; procedure, shortened: as §1
[32] = Plasma concentration was determined after 8 hr at a dose 30 mg/kg administered orally to rat-14; type: ADME, organism-based; parameters: dose 30 mg/kg, route oral; settings: po; procedure, shortened: as §1

concentration at 1 h [1]: 11600 ng/mL | concentration at 8 h [2]: 1400 ng/mL | concentration at 8 h [3]: 1900 ng/mL | concentration at 1 h [4]: 7300 ng/mL | pIC50 [5]: 5.51
SMILES: COc1ccc(CNC(=O)N2CCN(c3ncnc4cc(OC)c(OC)cc34)CC2)cc1

concentration at 1 h [6]: 5400 ng/mL | concentration at 1 h [7]: 8100 ng/mL | concentration at 8 h [8]: 1600 ng/mL | concentration at 8 h [9]: 900 ng/mL | pIC50 [10]: 6.62 | IC50 [11]: > 200 uM l-1 | pIC50 [12]: < 4.52 | IC50 [13]: > 30 uM l-1 | pIC50 [14]: < 4.52 | pIC50 [15]: < 4.52 | pIC50 [16]: < 4.52 | IC50 (MAP kinase p38): > 30 uM l-1 | pIC50 [17]: < 4.52 | IC50 (Protein kinase C (PKC)): > 30 uM l-1 | IC50 [18]: > 30 uM l-1 | pIC50 [19]: < 4.52 | pIC50 [20]: < 4.52 | pIC50 [21]: < 4.52
SMILES: COc1cc2ncnc(N3CCN(/C(S)=N\Cc4ccccc4)CC3)c2cc1OC

concentration at 8 h [22]: 3700 ng/mL | solubility [23]: 2 µg/mL (≈ 5.01 µM) | concentration at 1 h [24]: 7700 ng/mL | AUC [25]: 145000 ng·h/mL | Cmax [25]: 15900 ng/mL | Tmax [25]: 3.33 h | half-life [25]: 4.25 h | logD [26]: 2.72 | concentration at 8 h [27]: 700 ng/mL | concentration at 1 h [28]: 12400 ng/mL
SMILES: COc1cc2ncnc(N3CCN(C(=O)Nc4ccsc4)CC3)c2cc1OC

concentration at 1 h [29]: 2600 ng/mL | concentration at 1 h [30]: 2600 ng/mL | concentration at 8 h [31]: < 100 ng/mL | concentration at 8 h [32]: < 100 ng/mL | solubility [23]: 2.2 µg/mL | AUC [25]: 9840 ng·h/mL | Cmax [25]: 6980 ng/mL | Tmax [25]: 0.67 h | half-life [25]: 2.11 h | logD [26]: 2.49 | pIC50 [5]: 6.55
SMILES: COc1cc2ncnc(N3CCN(/C(S)=N\Cc4cccnc4)CC3)c2cc1OC.Cl.Cl

IC50 [11]: > 30 uM l-1 | pIC50 [12]: 5.15 | pIC50 [14]: 6.10 | IC50 (Protein kinase C (PKC)): > 30 uM l-1 | IC50 [18]: > 30 uM l-1
SMILES: COc1cc2ncnc(N3CCN(C(=O)Nc4ccsc4)CC3)c2cc1OC.Cl
